Measured values gathered from unrelated publications.
Compare with care: the assays were run in different laboratories.
Observed: microbial growth

SMILES	organism	test	system	conditions	MIC
CC(C)Oc1c(NC(=O)c2ccc(NC(=O)[C@H](CC(N)=O)NC(=O)c3ccc(NC(=O)c4ccc(C#N)cc4)cc3)cc2)ccc(C(=O)Nc2ccc(C(=O)O)cc2)c1O	Proteus vulgaris		DSM2140		0.25 µg/mL
O=C(CCc1ccc(O)c(O)c1)NCCCCCCCC[P+](c1ccccc1)(c1ccccc1)c1ccccc1.[Br-]	Cryptococcus neoformans	broth dilution	ATCC208821	24 h	> 32 µg/mL
CNC(=O)c1cc(Oc2ccc(NC(=O)Nc3ccc(Cl)c(C(F)(F)F)c3)cc2)ccn1	Listeria monocytogenes				3 µM
CCCCCCCCCCCCCCSC[C@@H]1O[C@@H](O[C@@H]2[C@@H](O)[C@H](O[C@@H]3O[C@@H](CN)[C@H](O)[C@@H](O)[C@@H]3N)[C@@H](N)C[C@H]2N)[C@@H](O)[C@H](N)[C@H]1O	Listeria monocytogenes		ATCC19115		0.5 to 1 µg/mL
CO[C@@H](C(N)=O)[C@H](NC(=O)c1ccc(NC(=O)c2ccc(C#N)cc2)cc1)C(=O)Nc1ccc(C(=O)Nc2ccc(C(=O)Nc3ccc(C(=O)O)cc3)c(O)c2OC(C)C)cc1	Proteus vulgaris		DSM2140		0.125 µg/mL
CCCCCCC/C=C/C(=O)N1C(=O)/C(=C(\O)c2ccc(O)cc2)C(=O)C1CC(C)C (centres unmarked)	Proteus vulgaris		ATCC33420		> 200 µg/mL
O=C(CCCCCCCCCC[P+](c1ccccc1)(c1ccccc1)c1ccccc1)Nc1cc(O)c(O)c(O)c1.[Br-]	Cryptococcus neoformans	broth dilution	ATCC208821	24 h	4 µg/mL
CC(C)Oc1c(NC(=O)c2ccc(NC(=O)c3ccc(NC(=O)[C@H](CC(N)=O)NC(=O)c4ccc(NC(=O)c5ccc(C#N)cn5)cc4)cc3)c(OC(C)C)c2O)ccc(C(=O)O)c1O	Proteus vulgaris		DSM2140		1 µg/mL
CCCCCCC/C=C/C(=O)N1C(=O)/C(=C(/C)O)C(=O)C1Cc1ccc(OC(C)(C)C)cc1 (centres unmarked)	Proteus vulgaris		ATCC33420		> 200 µg/mL
C/C(=C\c1ccc(C#N)cc1)C(=O)Nc1ccc(C(=O)N[C@@H](CC(N)=O)C(=O)Nc2ccc(C(=O)Nc3ccc(C(=O)Nc4ccc(C(=O)O)cc4)c(O)c3OC(C)C)cc2)cc1	Proteus vulgaris		DSM2140		≤ 0.03 µg/mL
CCCCC(=O)N1C(=O)/C(=C(/C)O)C(=O)C1CC(C)C (centres unmarked)	Proteus vulgaris		ATCC33420		> 200 µg/mL
O=C(Cc1cc(O)c(O)c(O)c1)NCCCCCCCC[P+](c1ccccc1)(c1ccccc1)c1ccccc1.[Br-]	Cryptococcus neoformans	broth dilution	ATCC208821	24 h	> 32 µg/mL
NC[C@H]1O[C@H](O[C@H]2[C@H](O)[C@@H](O[C@H]3O[C@H](CO)[C@@H](O)[C@H](N)[C@H]3O)[C@H](N)C[C@@H]2N)[C@H](O)[C@@H](O)[C@@H]1O	Listeria monocytogenes		ATCC19115		> 128 µg/mL
CCCCCCC/C=C/C(=O)N1CC(=O)/C(=C(\C)O)C1=O	Proteus vulgaris		ATCC33420		> 200 µg/mL
